Values after ≈ are worked out from the molar mass of the structure shown. Bounds are passed on as bounds.

Common to all, as to assay type: functional
For one assay, the system named is Aspergillus fumigatus. Put plainly: Antifungal activity against Aspergillus fumigatus after 16 to 18 hrs by serial dilution method. The conditions noted are these: for MIC: Aspergillus fumigatus.
The test system of a further assay is Staphylococcus aureus. The assay can be described thus: Antibacterial activity against Staphylococcus aureus after 16 to 18 hrs by serial dilution method. The following applies: for MIC: Staphylococcus aureus. In outline: (§1)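 The test compound was dissolved in DMF and serially diluted. A standard drop of the prepared microbial culture was added to each dilution, and tubes were incubated at 37 °C for 16–18 h. MIC was taken as the highest dilution that stayed clear with no visible turbidity.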

The test system of the next assay is Talaromyces marneffei. The assay can be described thus: Antifungal activity against Penicillium marneffei after 16 to 18 hrs by serial dilution method. The following applies: for MIC: Talaromyces marneffei. In outline:
as §1

A further assay concerns Escherichia coli. Put plainly: Antibacterial activity against Escherichia coli after 16 to 18 hrs by serial dilution method. The following applies: for MIC: Escherichia coli. In outline:
as §1

Assay [1] concerns Trichophyton mentagrophytes. Put plainly: Antifungal activity against Trichophyton mentagrophytes after 16 to 18 hrs by serial dilution method. The following applies: for MIC: Trichophyton mentagrophytes.
The next assay deals with Pseudomonas aeruginosa. The assay can be described thus: Antibacterial activity against Pseudomonas aeruginosa after 16 to 18 hrs by serial dilution method. The conditions noted are these: for MIC: Pseudomonas aeruginosa. The method in brief:
as §1

The test system of another assay is Klebsiella pneumoniae. Put plainly: Antibacterial activity against Klebsiella pneumoniae after 16 to 18 hrs by serial dilution method. The following applies: for MIC: Klebsiella pneumoniae.
A further assay deals with Aspergillus flavus. The assay can be described thus: Antifungal activity against Aspergillus flavus after 16 to 18 hrs by serial dilution method. The following applies: for MIC: Aspergillus flavus. In outline: as §1

On to `Cc1cccc(CSc2nnc(-c3ccccc3COc3ccc(Cl)cc3)o2)c1`, for which the “inhibition zone (IZ)” value (in the assay with Aspergillus fumigatus; in the assay with Staphylococcus aureus; in the assay with Talaromyces marneffei; in the assay on Escherichia coli; in assay [1]; in the assay on Pseudomonas aeruginosa) was 11 mm throughout. The “inhibition zone (IZ)” value in the assay on Klebsiella pneumoniae and in the assay with Aspergillus flavus was 11 mm throughout. In addition, the MIC (in the assay on Aspergillus fumigatus; in the assay on Staphylococcus aureus; with Talaromyces marneffei; in the assay on Escherichia coli; in assay [1]; in the assay with Pseudomonas aeruginosa) was 12.5 µg/mL (≈ 29.6 µM) each time. The minimum inhibitory concentration (MIC) in the assay on Klebsiella pneumoniae and against Aspergillus flavus was 12.5 µg/mL (≈ 29.6 µM) in each case.
For `CCSc1nnc(-c2ccccc2COc2cccc(C)c2)o1`, the “inhibition zone (IZ)” value (with Aspergillus fumigatus; with Staphylococcus aureus; in the assay on Talaromyces marneffei; with Escherichia coli; in assay [1]; in the assay with Pseudomonas aeruginosa) was below 10 mm each time. Also, the “inhibition zone (IZ)” value in the assay on Klebsiella pneumoniae and in the assay with Aspergillus flavus was below 10 mm throughout. The MIC (against Aspergillus fumigatus; against Staphylococcus aureus; with Talaromyces marneffei; in the assay with Escherichia coli; in assay [1]; against Pseudomonas aeruginosa) was 25 µg/mL (≈ 76.6 µM) throughout. For the same compound, the minimal inhibitory concentration (MIC) against Klebsiella pneumoniae and against Aspergillus flavus was 25 µg/mL (≈ 76.6 µM) in each case.
On to `Clc1ccc(CSc2nnc(-c3ccccc3COc3ccc(Cl)cc3)o2)cc1`, for which the “inhibition zone (IZ)” value (in the assay with Aspergillus fumigatus; in the assay with Staphylococcus aureus; in the assay with Talaromyces marneffei; with Escherichia coli; in assay [1]; in the assay on Pseudomonas aeruginosa) was 11 mm each time. The “inhibition zone (IZ)” value in the assay with Klebsiella pneumoniae and with Aspergillus flavus was 11 mm throughout. The minimum inhibitory concentration (MIC) (in the assay with Aspergillus fumigatus; against Staphylococcus aureus; in the assay on Talaromyces marneffei; in the assay with Escherichia coli; in assay [1]; in the assay with Pseudomonas aeruginosa) was 12.5 µg/mL (≈ 28.2 µM) each time. The MIC in the assay on Klebsiella pneumoniae and against Aspergillus flavus was 12.5 µg/mL (≈ 28.2 µM) in each case.
As to `FC(F)(F)c1cccc(NCn2nc(-c3ccccc3COc3ccc(Cl)cc3)oc2=S)c1`, the “inhibition zone (IZ)” value (with Aspergillus fumigatus; with Staphylococcus aureus; in the assay with Talaromyces marneffei; in the assay on Escherichia coli; in assay [1]; in the assay with Pseudomonas aeruginosa) was 16 mm in each case. In addition, the “inhibition zone (IZ)” value in the assay with Klebsiella pneumoniae and with Aspergillus flavus was 16 mm in each case. Besides, the minimum inhibitory concentration (MIC) (in the assay with Aspergillus fumigatus; against Staphylococcus aureus; in the assay on Talaromyces marneffei; against Escherichia coli; in assay [1]; against Pseudomonas aeruginosa) was 6.25 µg/mL (≈ 12.7 µM) in each case. Further, the MIC with Klebsiella pneumoniae and in the assay on Aspergillus flavus was 6.25 µg/mL (≈ 12.7 µM) each time.
In the case of `Cc1ccccc1OCc1ccccc1-c1nnc(SCc2ccccc2)o1`, the “inhibition zone (IZ)” value (in the assay with Aspergillus fumigatus; with Staphylococcus aureus; in the assay on Talaromyces marneffei; in the assay with Escherichia coli; in assay [1]; in the assay on Pseudomonas aeruginosa) was below 10 mm throughout. Also, the “inhibition zone (IZ)” value in the assay with Klebsiella pneumoniae and with Aspergillus flavus was below 10 mm throughout. Further, the minimal inhibitory concentration (MIC) (in the assay on Aspergillus fumigatus; in the assay with Staphylococcus aureus; with Talaromyces marneffei; against Escherichia coli; in assay [1]; against Pseudomonas aeruginosa) was 25 µg/mL (≈ 64.4 µM) in each case. Also, the MIC against Klebsiella pneumoniae and against Aspergillus flavus was 25 µg/mL (≈ 64.4 µM) each time.
Turning to `CCSc1nnc(-c2ccccc2COc2ccc(Cl)cc2)o1`, the “inhibition zone (IZ)” value (in the assay with Aspergillus fumigatus; in the assay on Staphylococcus aureus; in the assay on Talaromyces marneffei; in the assay with Escherichia coli; in assay [1]; in the assay with Pseudomonas aeruginosa) was below 10 mm each time. Further, the “inhibition zone (IZ)” value in the assay with Klebsiella pneumoniae and in the assay on Aspergillus flavus was below 10 mm each time. Besides, the MIC (against Aspergillus fumigatus; in the assay with Staphylococcus aureus; with Talaromyces marneffei; in the assay with Escherichia coli; in assay [1]; against Pseudomonas aeruginosa) was 25 µg/mL (≈ 72.1 µM) each time. In addition, the minimum inhibitory concentration (MIC) in the assay with Klebsiella pneumoniae and against Aspergillus flavus was 25 µg/mL (≈ 72.1 µM) in each case.
For the compound `Cc1ccc(OCc2ccccc2-c2nnc(SCc3ccccc3)o2)cc1`, the “inhibition zone (IZ)” value (in the assay on Aspergillus fumigatus; with Staphylococcus aureus; in the assay on Talaromyces marneffei; in the assay on Escherichia coli; in assay [1]; with Pseudomonas aeruginosa) was below 10 mm in each case. Moreover, the “inhibition zone (IZ)” value with Klebsiella pneumoniae and with Aspergillus flavus was below 10 mm in each case. The minimum inhibitory concentration (MIC) (in the assay on Aspergillus fumigatus; in the assay on Staphylococcus aureus; against Talaromyces marneffei; with Escherichia coli; in assay [1]; in the assay with Pseudomonas aeruginosa) was 25 µg/mL (≈ 64.4 µM) each time. Further, the MIC in the assay with Klebsiella pneumoniae and in the assay with Aspergillus flavus was 25 µg/mL (≈ 64.4 µM) in each case.
`Cc1ccc(Cl)c(NCn2nc(-c3ccccc3COc3ccccc3C)oc2=S)c1`: the “inhibition zone (IZ)” value (with Aspergillus fumigatus; in the assay on Staphylococcus aureus; with Talaromyces marneffei; with Escherichia coli; in assay [1]; in the assay on Pseudomonas aeruginosa) was below 10 mm throughout. The “inhibition zone (IZ)” value in the assay with Klebsiella pneumoniae and with Aspergillus flavus was below 10 mm throughout. In addition, the MIC (in the assay with Aspergillus fumigatus; against Staphylococcus aureus; in the assay on Talaromyces marneffei; in the assay on Escherichia coli; in assay [1]; in the assay on Pseudomonas aeruginosa) was 25 µg/mL (≈ 55.3 µM) throughout. For the same compound, the MIC with Klebsiella pneumoniae and in the assay with Aspergillus flavus was 25 µg/mL (≈ 55.3 µM) throughout.
Turning to `Cc1ccc(OCc2ccccc2-c2nnc(SCc3ccc(Cl)cc3Cl)o2)cc1`, the “inhibition zone (IZ)” value (in the assay on Aspergillus fumigatus; in the assay with Staphylococcus aureus; in the assay with Talaromyces marneffei; in the assay with Escherichia coli; in assay [1]; in the assay on Pseudomonas aeruginosa) was 16 mm throughout. Moreover, the “inhibition zone (IZ)” value in the assay with Klebsiella pneumoniae and in the assay with Aspergillus flavus was 16 mm in each case. Moreover, the MIC (against Aspergillus fumigatus; in the assay with Staphylococcus aureus; against Talaromyces marneffei; in the assay on Escherichia coli; in assay [1]; against Pseudomonas aeruginosa) was 6.25 µg/mL (≈ 13.7 µM) each time. Also, the MIC in the assay on Klebsiella pneumoniae and against Aspergillus flavus was 6.25 µg/mL (≈ 13.7 µM) each time.
In the case of `Clc1ccc(OCc2ccccc2-c2nnc(-c3cccc(Br)c3)o2)cc1`, the “inhibition zone (IZ)” value (with Aspergillus fumigatus; in the assay with Staphylococcus aureus; in the assay with Talaromyces marneffei; in the assay with Escherichia coli; in assay [1]; in the assay on Pseudomonas aeruginosa) was below 10 mm throughout. Moreover, the “inhibition zone (IZ)” value with Klebsiella pneumoniae and in the assay with Aspergillus flavus was below 10 mm in each case. Besides, the minimal inhibitory concentration (MIC) (against Aspergillus fumigatus; with Staphylococcus aureus; in the assay on Talaromyces marneffei; with Escherichia coli; in assay [1]; in the assay on Pseudomonas aeruginosa) was 25 µg/mL (≈ 56.6 µM) each time. Further, the MIC in the assay with Klebsiella pneumoniae and in the assay with Aspergillus flavus was 25 µg/mL (≈ 56.6 µM) each time.
Consider `Cc1cccc(OCc2ccccc2-c2nnc(-c3cccc(Br)c3)o2)c1`, for which the “inhibition zone (IZ)” value (in the assay on Aspergillus fumigatus; with Staphylococcus aureus; in the assay on Talaromyces marneffei; in the assay with Escherichia coli; in assay [1]; with Pseudomonas aeruginosa) was below 10 mm each time. The “inhibition zone (IZ)” value in the assay on Klebsiella pneumoniae and with Aspergillus flavus was below 10 mm in each case. Moreover, the minimal inhibitory concentration (MIC) (against Aspergillus fumigatus; against Staphylococcus aureus; against Talaromyces marneffei; against Escherichia coli; in assay [1]; in the assay on Pseudomonas aeruginosa) was 25 µg/mL (≈ 59.3 µM) each time. Further, the MIC in the assay on Klebsiella pneumoniae and in the assay on Aspergillus flavus was 25 µg/mL (≈ 59.3 µM) each time.
In the case of `Cc1cccc(CSc2nnc(-c3ccccc3COc3ccccc3C)o2)c1`, the “inhibition zone (IZ)” value turned out to be 16 mm in the assay with Aspergillus fumigatus; 11 mm in the assay on Staphylococcus aureus; 11 mm in the assay on Talaromyces marneffei; 11 mm with Escherichia coli; 11 mm in assay [1]; 11 mm in the assay with Pseudomonas aeruginosa. The “inhibition zone (IZ)” value in the assay on Klebsiella pneumoniae and in the assay on Aspergillus flavus was 11 mm each time. Moreover, the minimal inhibitory concentration (MIC) in the assay on Aspergillus fumigatus came to 6.25 µg/mL (≈ 15.5 µM); in the assay on Staphylococcus aureus it was 12.5 µg/mL (≈ 31.1 µM); in the assay with Talaromyces marneffei, 12.5 µg/mL (≈ 31.1 µM); against Escherichia coli, 12.5 µg/mL (≈ 31.1 µM); in assay [1], 12.5 µg/mL (≈ 31.1 µM); with Pseudomonas aeruginosa, 12.5 µg/mL (≈ 31.1 µM). Moreover, the MIC against Klebsiella pneumoniae and in the assay on Aspergillus flavus was 12.5 µg/mL (≈ 31.1 µM) each time.

As a reminder, the MIC is the lowest concentration that inhibits growth of the organism. A high value points to a need for much substance.

Values taken from ChEMBL document CHEMBL1275272, “Synthesis, characterization and antimicrobial activity of some disubstituted 1,3,4-oxadiazoles carrying 2-(aryloxymethyl)phenyl moiety” (2010).
